Assay results reported in ChEMBL document CHEMBL2440036, “3-[2-(Aminomethyl)-5-[(pyridin-4-yl)carbamoyl]phenyl] benzoates as soft ROCK inhibitors” (Bioorg Med Chem Lett, 2013).
The source made the active and inactive calls. No cut-off for these calls is given here.

Key:
[1] = Inhibition of ROCK in rat A7r5 cells assessed as inhibition of MLC phosphorylation by direct ELISA; format: cell-based
[2] = Apparent permeability of the compound at 10 uM after 5 hrs by PAMPA; format: ADME
[3] = target: Rho-associated protein kinase 2 (Homo sapiens, UniProt O75116); experiment: Inhibition of ROCK2 (unknown origin) using long S6 kinase peptide as substrate by radiometric assay
Chain of Rho-associated protein kinase 2 (O75116 whole entry): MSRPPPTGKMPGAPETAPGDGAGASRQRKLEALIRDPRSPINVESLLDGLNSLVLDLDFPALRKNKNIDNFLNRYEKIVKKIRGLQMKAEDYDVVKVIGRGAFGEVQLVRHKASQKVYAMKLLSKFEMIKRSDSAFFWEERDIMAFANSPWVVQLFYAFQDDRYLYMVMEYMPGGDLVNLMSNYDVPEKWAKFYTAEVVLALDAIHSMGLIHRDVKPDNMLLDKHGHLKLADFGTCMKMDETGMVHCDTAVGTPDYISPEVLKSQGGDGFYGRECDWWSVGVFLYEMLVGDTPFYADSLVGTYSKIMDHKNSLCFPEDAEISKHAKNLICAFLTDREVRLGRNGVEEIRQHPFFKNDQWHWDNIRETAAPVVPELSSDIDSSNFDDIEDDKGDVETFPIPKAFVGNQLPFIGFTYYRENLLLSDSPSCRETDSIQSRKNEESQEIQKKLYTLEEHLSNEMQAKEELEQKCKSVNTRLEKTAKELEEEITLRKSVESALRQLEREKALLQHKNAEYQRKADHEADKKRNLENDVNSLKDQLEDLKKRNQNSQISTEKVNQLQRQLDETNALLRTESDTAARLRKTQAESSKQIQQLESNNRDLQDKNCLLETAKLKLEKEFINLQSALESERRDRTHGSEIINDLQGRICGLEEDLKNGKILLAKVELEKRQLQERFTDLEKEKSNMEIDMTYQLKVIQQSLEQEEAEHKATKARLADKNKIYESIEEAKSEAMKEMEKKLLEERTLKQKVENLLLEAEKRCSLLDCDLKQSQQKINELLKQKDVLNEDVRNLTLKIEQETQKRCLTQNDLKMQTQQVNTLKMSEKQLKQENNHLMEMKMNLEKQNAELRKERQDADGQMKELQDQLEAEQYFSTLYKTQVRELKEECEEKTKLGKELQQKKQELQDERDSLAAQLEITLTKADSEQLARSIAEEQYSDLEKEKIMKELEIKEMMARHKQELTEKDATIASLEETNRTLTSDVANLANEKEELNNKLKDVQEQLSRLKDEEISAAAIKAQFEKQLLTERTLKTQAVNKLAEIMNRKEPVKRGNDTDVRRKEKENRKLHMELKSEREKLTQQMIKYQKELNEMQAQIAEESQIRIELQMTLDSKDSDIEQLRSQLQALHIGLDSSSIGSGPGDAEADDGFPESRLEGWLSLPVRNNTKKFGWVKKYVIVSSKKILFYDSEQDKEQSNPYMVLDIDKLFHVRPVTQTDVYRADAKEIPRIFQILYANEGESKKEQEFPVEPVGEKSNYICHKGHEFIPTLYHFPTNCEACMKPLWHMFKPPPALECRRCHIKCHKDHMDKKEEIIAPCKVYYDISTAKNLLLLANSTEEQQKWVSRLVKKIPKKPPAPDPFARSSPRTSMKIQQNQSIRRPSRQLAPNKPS

[4] = Half life in human plasma by LC-MS/MS analysis; format: ADME, cell-free
[5] = Drug degradation in human plasma after 60 mins by LC-MS/MS analysis; format: ADME, cell-free; conditions: read-out: Drug degradation
[6] = Stability of the compound in PBS buffer at pH 7.4; format: physicochemical
[7] = Drug degradation in conjunctiva of New Zealand white rabbit assessed as specific hydrolytic activity at 20 uM after 4 hrs by LC-MS/MS analysis; format: ADME, tissue-based, Oryctolagus cuniculus
In short: (§1)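 Test compound was incubated with ocular tissues from ocular normotensive New Zealand White rabbits, and its degradation rate was followed. Specific hydrolytic activity (pmol min-1 mg-1) was calculated by normalizing the degradation rate to tissue weight. Aqueous humor half-life refers to undiluted aqueous humor.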

[8] = organism: Oryctolagus cuniculus; experiment: Toxicity in New Zealand white rabbit assessed as hyperemia; format: organism-based; conditions: in vivo
[9] = system: Oryctolagus cuniculus; experiment: Reduction of IOP in New Zealand white rabbit eye administered topically after 3 hrs relative to baseline; format: functional; parameters: scale not given: the % may be the effect or the level left
[10] = Drug degradation in vitreous humor of New Zealand white rabbit assessed as specific hydrolytic activity at 20 uM after 4 hrs by LC-MS/MS analysis; format: ADME, tissue-based, Oryctolagus cuniculus; in short: as §1
[11] = Half life in aqueous humor of New Zealand white rabbit assessed as specific hydrolytic activity at 20 uM by LC-MS/MS analysis; format: ADME, tissue-based, Oryctolagus cuniculus, Aqueous humor of eyeball; in short: as §1
[12] = Drug degradation in sclera of New Zealand white rabbit assessed as specific hydrolytic activity at 20 uM after 4 hrs by LC-MS/MS analysis; format: ADME, tissue-based, Oryctolagus cuniculus; in short: as §1
[13] = Drug degradation in cornea of New Zealand white rabbit assessed as specific hydrolytic activity at 20 uM after 4 hrs by LC-MS/MS analysis; format: ADME, tissue-based, Oryctolagus cuniculus; in short: as §1
[14] = Drug degradation in aqueous humor of New Zealand white rabbit assessed as specific hydrolytic activity at 20 uM after 4 hrs by LC-MS/MS analysis; format: ADME, tissue-based, Oryctolagus cuniculus, Aqueous humor of eyeball; in short: as §1
[15] = system: Oryctolagus cuniculus; experiment: Reduction of IOP in New Zealand white rabbit eye administered topically after 6 hrs relative to vehicle-treated control; format: functional

SMILES | EC50 [1] [nM] | IC50 [3] [nM] | half-life [4] [min] | Stability [6] | further results
C[C@@H](N)[C@H]1CC[C@H](C(=O)Nc2ccncc2)CC1 [Y-27632] | 200 | – | > 120 | – | metabolised at 1 h [5]: < 5%
NCc1ccc(C(=O)Nc2ccncc2F)cc1-c1cccc(C(=O)OCC2CCCCO2)c1 (stereo not given) | – | 12 | 7 | Stable | –
NCc1ccc(C(=O)Nc2ccncc2F)cc1-c1cccc(C(=O)Oc2ccccc2)c1 | – | 6.2 | 7 | Stable | –
NCc1ccc(C(=O)Nc2ccncc2F)cc1-c1cccc(C(=O)OC2CCCOC2)c1 (stereo not given) | – | 8.7 | 18 | Stable | –
NCc1ccc(C(=O)Nc2ccncc2F)cc1-c1cccc(C(=O)OCC2CCC2)c1 | – | 4.3 | 13 | Stable | –
NCc1ccc(C(=O)Nc2ccncc2F)cc1-c1cccc(C(=O)OCC2CC2)c1 | – | 2.7 | 18 | Stable | –
NCc1ccc(C(=O)Nc2ccncc2)cc1-c1cccc(C(=O)OCC2CCCCC2)c1 | – | 48 | 99 | Stable | –
NCc1ccc(C(=O)Nc2ccncc2)cc1-c1cccc(C(=O)OCc2ccccc2)c1 | – | 45 | 64 | Stable | –
NCc1ccc(C(=O)Nc2ccncc2F)cc1-c1cccc(C(=O)OCC2CCCC2)c1 | 52 | 13 | 17 | Stable | –
NCc1ccc(C(=O)Nc2ccncc2F)cc1-c1cccc(C(=O)OCCO)c1 | – | 1.4 | 81 | Stable | –
NCc1ccc(C(=O)Nc2ccncc2F)cc1-c1cccc(C(=O)OCC2CCCO2)c1 (stereo not given) | 16 | 2.5 | < 5 | Stable | Drug degradation [7]: 1.52 pmol/min/mg; Activity [8]: Non-toxic; Activity [9]: 28.7%; Drug degradation [10]: 0.22 pmol/min/mg; half-life at 20 µM [11]: 116 min; Drug degradation [12]: 1 pmol/min/mg; Drug degradation [13]: 2.71 pmol/min/mg; Drug degradation [14]: 0.12 pmol/min/mg; Activity [15]: Active; Activity ([15]; record 2): 0.5%
NCc1ccc(C(=O)Nc2ccncc2F)cc1-c1cccc(C(=O)O)c1 | > 1000 | 55 | > 120 | – | Papp at 5 h, 10 µM [2]: < 0.01 ×10⁻⁶ cm/s; metabolised at 1 h [5]: < 5%
NCc1ccc(C(=O)Nc2ccncc2)cc1-c1cccc(C(=O)OC2CCCCC2)c1 | – | 20 | > 120 | Unstable | –
COC(=O)c1ccc(-c2cc(C(=O)Nc3ccncc3)ccc2CN)cc1 | – | 102 | – | – | –
CC(C)OCCOC(=O)c1cccc(-c2cc(C(=O)Nc3ccncc3F)ccc2CN)c1 | – | 37 | 6 | Stable | –
COC(=O)c1cccc(-c2cc(C(=O)Nc3ccncc3F)ccc2CN)c1 | 130 | 7.8 | 65 | Stable | –
CC(N)c1ccc(C(=O)Nc2ccncc2)cc1-c1ccc(F)cc1 (stereo not given) | 6.1 | 1.2 | > 120 | – | metabolised at 1 h [5]: < 5%
CCCOC(=O)c1cccc(-c2cc(C(=O)Nc3ccncc3F)ccc2CN)c1 | – | 5.1 | 19 | Stable | –

The next lines start with results.

EC50 [1] [nM] | IC50 [3] [nM] | half-life [4] [min] | Stability [6] | SMILES | further results
> 1000 | 167 | > 120 | – | NCc1ccc(C(=O)Nc2ccncc2)cc1-c1cccc(C(=O)O)c1 | Papp at 5 h, 10 µM [2]: < 0.01 ×10⁻⁶ cm/s; metabolised at 1 h [5]: < 5%
28 | 1.5 | 26 | Stable | COCCCOC(=O)c1cccc(-c2cc(C(=O)Nc3ccncc3)ccc2CN)c1 | –
– | < 1 | 41 | Stable | CCOC(=O)c1cccc(-c2cc(C(=O)Nc3ccncc3)ccc2CN)c1 | –
70 | 5 | 31 | Stable | NCc1ccc(C(=O)Nc2ccncc2)cc1-c1cccc(C(=O)OCC2CCCC2)c1 | –
– | 5.5 | 22 | Stable | CCCCOC(=O)c1cccc(-c2cc(C(=O)Nc3ccncc3)ccc2CN)c1 | –
8 | 2.9 | 91 | Stable | COC(=O)c1cccc(-c2cc(C(=O)Nc3ccncc3)ccc2CN)c1 | –
– | 4.9 | 58 | Stable | CCCCCOC(=O)c1cccc(-c2cc(C(=O)Nc3ccncc3)ccc2CN)c1 | –
9.1 | 1.4 | 18 | Stable | CCCOC(=O)c1cccc(-c2cc(C(=O)Nc3ccncc3)ccc2CN)c1 | –
170 | 3.6 | 12 | Stable | COCCOC(=O)c1cccc(-c2cc(C(=O)Nc3ccncc3)ccc2CN)c1 | –
– | 22 | 50 | Stable | CCCCCCOC(=O)c1cccc(-c2cc(C(=O)Nc3ccncc3)ccc2CN)c1 | –
